The text below walks through data of PMC12657421 (International Journal of Pharmaceutics: X, 2025).

Data set [1] is classed as in vivo, Sprague Dawley rats. An outline of the steps: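 Male SD rats (250 ± 20 g), acclimated one week, n = 6 per group, oral single dose. Plasma separated at 4 °C, stored −80 °C, acetonitrile-precipitated with chrysophanol internal standard and diluted with water. Emodin quantified by HPLC-MS/MS, C18 column at 40 °C, triple quadrupole.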
Data set [2] can be described thus: In vitro powder dissolution in pH 6.8 and pH 7.0 media. It counts as physicochemical. An outline of the steps:
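60 mg emodin, or an equivalent amount of cocrystal, added to 900 mL of pH 6.8 or pH 7.0 medium at 37 °C with propeller at 100 rpm. Autosampled 1 mL at 10–720 min (nine points), centrifuged 13,400 rpm for 10 min, supernatant by HPLC. Run in triplicate.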

Data set [3] is described as follows: Equilibrium solubility, shake-flask method. Format: physicochemical. Conditions: pH 1.2, pH 4.5, pH 6.8, 37 °C. An outline of the steps: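 Shake-flask method: excess solid stirred in 5 mL of water or pH 1.2, 4.5 or 6.8 buffer at 37 °C for 72 h. Samples were centrifuged, and the supernatant was assayed directly by HPLC using a modified Chinese Pharmacopoeia method.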

The conditions of data set [4]: ref NIST (National Institute of Standards and Technology, n.d); cited from earlier work.
The mark [5] stands for this setting: male, Sprague Dawley, rat, plasma, po, 100 mg/kg.

A word on the AUC(0-inf): it is the area under the concentration-time curve extrapolated to infinity. In general, AUC(0-t) refers to the area under the concentration-time curve up to a stated or last time point. Higher therefore signals more exposure. As a reminder, the Cmax is the maximum level reached in the sampled fluid or tissue. As usually defined, the MRT inf is the average time that molecules of a dose stay in the body. Broadly, the MRT last is the average time that molecules of a dose stay in the body. The Tmax is the time at which the peak concentration occurs. One may read the half-life as the time needed for the level to fall by half in the phase considered. Low readings indicate rapid decline, high ones slow decline. `Cc1cc(O)c2c(c1)C(=O)c1cc(O)cc(O)c1C2=O` [EMO, Emodin]: in data set [1] (setting [5]), the AUC(0-inf) stood at 33400 ng·h/mL, the AUC(0-t) was found to be 2370 ± 947 ng·h/mL, the highest level (Cmax) was 274 ± 160 ng/mL and the MRT inf was 5.9 ± 5.41 h. Moreover, in data set [1] (setting [5]), the MRT last was determined as 10.3 ± 1.94 h, the Tmax is 11 ± 1.67 h and the half-life is 4.13 ± 1.97 h. The same molecule had a CLz in data set [1] (rats, oral, EMO 100 mg/kg or equimolar cocrystal, plasma EMO, n = 6) of 4 ± 3 mL/h/kg. For the same molecule, the “Apparent dissolution (detectability)” value in data set [2] is given as “undetectability”. Also, the “Solubility in purified water and three other media” value in data set [3] is “negligible solubility”.

In the case of `Cc1nc(C)c(C)nc1C` [TMP, Tetramethylpyrazine], the Sublimation enthalpy in data set [4] was 22.6 kcal/mol.
